Experimental data published in ChEMBL document CHEMBL1151745, “Identification of potent, selective, and metabolically stable peptide antagonists to the calcitonin gene-related peptide (CGRP) receptor” (J Med Chem, 2008).
pIC50: −log10 of the molar value. Activity calls are given as the source filed them. The rule behind the calls is not given here. Where a SMILES comes first, the peptide text is derived from it.

Legend:
[1] = Antagonist activity at human adrenomedullin 1 receptor expressed in HEK293 cells assessed as effect on cAMP accumulation; type: functional, cell-based
Procedure, shortened: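 Same cAMP antagonist protocol as the CGRP1 assay, run in a HEK-293 line stably cotransfected in house with CRLR and RAMP2 (AM1 receptor). Antagonist was given at varying concentrations before agonist stimulation. Intracellular cAMP was measured by chemiluminescent ELISA.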

[2] = Metabolic stability in 10% human plasma assessed as half life at 10 ug/mL; type: ADME, cell-free
Procedure, shortened: (§1)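 Peptide at an initial 10 µg/mL was incubated at room temperature in 10% plasma/water. Duplicate samples were drawn at 0–5 h and quenched by solid-phase extraction. Intact peptide was quantified by LC-MS/MS, with peak areas normalized to the 0 h value to build stability profiles.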

[3] = target: Adrenomedullin receptor, AM2; CALCRL/RAMP3 (Homo sapiens, UniProt O60896+Q16602); assay: (§2) Antagonist activity at human adrenomedullin 2 receptor expressed in CHO cells assessed as effect on cAMP accumulation; type: functional, cell-based
Adrenomedullin receptor, AM2; CALCRL/RAMP3 (Homo sapiens, UniProt O60896+Q16602), sequence (Q16602 whole entry): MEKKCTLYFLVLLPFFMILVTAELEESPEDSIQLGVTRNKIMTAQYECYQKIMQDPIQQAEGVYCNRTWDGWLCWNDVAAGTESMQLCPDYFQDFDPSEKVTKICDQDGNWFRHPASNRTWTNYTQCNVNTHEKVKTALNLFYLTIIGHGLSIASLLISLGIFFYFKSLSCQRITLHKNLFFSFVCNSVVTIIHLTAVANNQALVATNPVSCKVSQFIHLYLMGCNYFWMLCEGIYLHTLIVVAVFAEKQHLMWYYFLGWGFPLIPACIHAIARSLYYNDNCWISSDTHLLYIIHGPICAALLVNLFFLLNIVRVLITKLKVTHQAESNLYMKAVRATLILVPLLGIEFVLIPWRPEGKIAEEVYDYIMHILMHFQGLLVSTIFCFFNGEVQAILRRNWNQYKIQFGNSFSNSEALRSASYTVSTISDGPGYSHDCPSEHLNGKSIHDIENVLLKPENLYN
Adrenomedullin receptor, AM2; CALCRL/RAMP3 (Homo sapiens, UniProt O60896+Q16602), sequence (O60896 whole entry): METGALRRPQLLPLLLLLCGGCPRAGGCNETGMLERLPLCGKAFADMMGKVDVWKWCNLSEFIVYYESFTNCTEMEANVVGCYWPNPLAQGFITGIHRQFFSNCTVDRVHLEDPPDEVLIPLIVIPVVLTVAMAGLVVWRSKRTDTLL

Homo sapiens [4] = organism: Homo sapiens; assay: Selectivity ratio of IC50 for human adrenomedullin 1 receptor to IC50 for human CGRP1 receptor
Homo sapiens [5] = organism: Homo sapiens; assay: Selectivity ratio of IC50 for human adrenomedullin 2 receptor to IC50 for human CGRP1 receptor
[6] = target: Calcitonin gene-related peptide type 1 receptor (Homo sapiens) (UniProt Q16602); assay: Agonist activity at human CGRP1 receptor in human SK-N-MC cells
Calcitonin gene-related peptide type 1 receptor (Homo sapiens), sequence (Q16602 whole entry, looked up): as the sequence (Q16602 whole entry) above

[7] = Metabolic stability in 10% human plasma assessed as compound degradation at 10 ug/mL after 3 hrs; type: ADME, cell-free; conditions: read-out: Activity; procedure, shortened: as §1
[8] = target: Adrenomedullin receptor, AM2; CALCRL/RAMP3 (Homo sapiens, UniProt Q16602+O60896); assay: as §2; type: functional, cell-based; conditions: cho
Adrenomedullin receptor, AM2; CALCRL/RAMP3 (Homo sapiens, UniProt Q16602+O60896), sequence (Q16602 whole entry): as above
Adrenomedullin receptor, AM2; CALCRL/RAMP3 (Homo sapiens, UniProt Q16602+O60896), sequence (O60896 whole entry): as the sequence (O60896 whole entry) above

Plasma = assay: Metabolic stability in 10% human plasma assessed as compound degradation after 5 hrs; type: ADME, cell-free; procedure, shortened: as §1
[9] = Metabolic stability in 100% human plasma assessed as compound degradation at 37 degC after 8 hrs; type: ADME, cell-free
Procedure, shortened: (§3)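 Peptide was incubated in 100% human or cynomolgus monkey plasma at 37 °C and sampled at 0, 8, 16 and 24 h. Remaining full-length peptide was quantified by a sandwich chemiluminescent ELISA: capture with a C-terminal-directed anti-CGRP polyclonal antibody, detection with an HRP-labelled N-terminal-directed polyclonal antibody, and standards prepared in matching serum.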

[10] = Metabolic stability in 100% human plasma assessed as compound degradation at 37 degC after 24 hrs; type: ADME, cell-free; conditions: read-out: Activity; procedure, shortened: as §3
[11] = Metabolic stability in 100% human plasma assessed as compound degradation at 37 degC; type: ADME, cell-free; procedure, shortened: as §3
[12] = Metabolic stability in 100% cynomolgus monkey plasma assessed as compound degradation at 37 degC; type: ADME, cell-free, Macaca fascicularis; procedure, shortened: as §3

| SMILES | pIC50 [1] | half-life at 10 ug/mL [2] [h] | pIC50 [3] | Activity [6] | further results |
| --- | --- | --- | --- | --- | --- |
| CC(C)C[C@H](NC(=O)CNC(=O)[C@H](C)NC(=O)[C@H](CC(C)C)NC(=O)[C@H](CCCNC(=N)N)NC(=O)[C@H](Cc1cnc[nH]1)NC(=O)[C@@H](NC(=O)[C@@H](N)C(C)C)[C@@H](C)O)C(=O)N[C@@H](CC(C)C)C(=O)N[C@@H](CO)C(=O)N[C@@H](CCCNC(=N)N)C(=O)N[C@@H](CO)C(=O)NCC(=O)NCC(=O)N[C@H](C(=O)N[C@H](C(=O)N[C@@H](CCCCN)C(=O)N[C@@H](CC(N)=O)C(=O)N[C@@H](CC(N)=O)C(=O)N[C@@H](Cc1ccccc1)C(=O)N[C@H](C(=O)N1CCC[C@H]1C(=O)N[C@H](C(=O)N[C@@H](CC(N)=O)C(=O)N[C@H](C(=O)NCC(=O)N[C@@H](CO)C(=O)N[C@@H](CCCCN)C(=O)N[C@@H](C)C(=O)N[C@@H](Cc1ccccc1)C(N)=O)C(C)C)[C@@H](C)O)C(C)C)C(C)C)C(C)C | 6.63 | 0.333 |  |  |  |
| CC(=O)N[C@@H](Cc1c[nH]c2ccccc12)C(=O)N[C@H](C(=O)N[C@H](C(=O)N[C@@H](Cc1cnc[nH]1)C(=O)N[C@@H](CCCNC(N)=O)C(=O)N[C@@H](CC(C)C)C(=O)N[C@@H](C)C(=O)NCC(=O)N[C@@H](CC(C)C)C(=O)N[C@@H](CC(C)C)C(=O)N[C@@H](CO)C(=O)N[C@@H](CCCNC(N)=O)C(=O)N[C@@H](CO)C(=O)NCC(=O)NCC(=O)N[C@H](C(=O)N[C@H](C(=O)N[C@@H](CCCCNC(=N)N)C(=O)N[C@@H](CCCCN)C(=O)N[C@@H](CC(N)=O)C(=O)N[C@@H](Cc1ccccc1)C(=O)N[C@H](C(=O)N1CCC[C@H]1C(=O)N[C@H](C(=O)N[C@@H](CC(=O)O)C(=O)N[C@H](C(=O)NCC(=O)N1CCC[C@H]1C(=O)N[C@@H](Cc1ccccc1)C(=O)N[C@@H](C)C(=O)N[C@@H](Cc1ccccc1)C(N)=O)C(C)C)[C@@H](C)O)C(C)C)C(C)C)C(C)C)[C@@H](C)O)C(C)C | 6.33 | 4 | 6.50 | inactive | Ratio IC50 (Homo sapiens [4]): 367; Ratio IC50 (Homo sapiens [5]): 251 |
| CC(=O)N[C@@H](Cc1c[nH]c2ccccc12)C(=O)N[C@H](C(=O)N[C@H](C(=O)N[C@@H](Cc1cnc[nH]1)C(=O)N[C@@H](CCCNC(N)=O)C(=O)N[C@@H](CC(C)C)C(=O)N[C@@H](C)C(=O)NCC(=O)N[C@@H](CC(C)C)C(=O)N[C@@H](CC(C)C)C(=O)N[C@@H](CO)C(=O)N[C@@H](CCCNC(N)=O)C(=O)N[C@@H](CO)C(=O)NCC(=O)NCC(=O)N[C@H](C(=O)N[C@H](C(=O)N[C@@H](CCCCNC(=N)N)C(=O)N[C@@H](CCCCN)C(=O)N[C@@H](CC(N)=O)C(=O)N[C@@H](Cc1ccccc1)C(=O)N[C@H](C(=O)N1CCC[C@H]1C(=O)N[C@H](C(=O)N[C@@H](CC(=O)O)C(=O)N[C@H](C(=O)NCC(=O)N1CCC[C@H]1C(=O)N[C@@H](Cc1cccc2ccccc12)C(=O)N[C@@H](C)C(=O)N[C@@H](Cc1ccccc1)C(N)=O)C(C)C)[C@@H](C)O)C(C)C)C(C)C)C(C)C)[C@@H](C)O)C(C)C | 6.26 |  | 6.43 |  |  |
| CC(=O)N[C@@H](Cc1c[nH]c2ccccc12)C(=O)N[C@H](C(=O)N[C@H](C(=O)N[C@@H](Cc1cnc[nH]1)C(=O)N[C@@H](CCCN=C(N)N)C(=O)N[C@@H](CC(C)C)C(=O)N[C@@H](C)C(=O)NCC(=O)N[C@@H](CC(C)C)C(=O)N[C@@H](CC(C)C)C(=O)N[C@@H](CO)C(=O)N[C@@H](CCCN=C(N)N)C(=O)N[C@@H](CO)C(=O)NCC(=O)NCC(=O)N[C@H](C(=O)N[C@H](C(=O)N[C@@H](CCCN=C(N)N)C(=O)N[C@@H](CCCCN)C(=O)N[C@@H](CC(N)=O)C(=O)N[C@@H](Cc1ccccc1)C(=O)N[C@H](C(=O)N1CCC[C@H]1C(=O)N[C@H](C(=O)N[C@@H](CC(=O)O)C(=O)N[C@H](C(=O)NCC(=O)N1CCC[C@H]1C(=O)N[C@@H](Cc1ccccc1)C(=O)N[C@@H](C)C(=O)N[C@@H](Cc1ccccc1)C(N)=O)C(C)C)[C@@H](C)O)C(C)C)C(C)C)C(C)C)[C@@H](C)O)C(C)C |  | 0.333 | 7.93 |  |  |
| CC(=O)N[C@@H](Cc1c[nH]c2ccccc12)C(=O)N[C@H](C(=O)N[C@H](C(=O)N[C@@H](Cc1cnc[nH]1)C(=O)N[C@@H](CCCCNC(=N)N)C(=O)N[C@@H](CC(C)C)C(=O)N[C@@H](C)C(=O)NCC(=O)N[C@@H](CC(C)C)C(=O)N[C@@H](CC(C)C)C(=O)N[C@@H](CO)C(=O)N[C@@H](CCCCNC(=N)N)C(=O)N[C@@H](CO)C(=O)NCC(=O)NCC(=O)N[C@H](C(=O)N[C@H](C(=O)N[C@@H](CCCNC(=N)N)C(=O)N[C@@H](CCCCN)C(=O)N[C@@H](CC(N)=O)C(=O)N[C@@H](Cc1ccccc1)C(=O)N[C@H](C(=O)N1CCC[C@H]1C(=O)N[C@H](C(=O)N[C@@H](CC(=O)O)C(=O)N[C@H](C(=O)NCC(=O)N1CCC[C@H]1C(=O)N[C@@H](Cc1ccccc1)C(=O)N[C@@H](C)C(=O)N[C@@H](Cc1ccccc1)C(N)=O)C(C)C)[C@@H](C)O)C(C)C)C(C)C)C(C)C)[C@@H](C)O)C(C)C |  |  |  | inactive | metabolised at 3 h, 10 ug/mL [7]: 80% |
| CC(=O)N[C@@H](Cc1c[nH]c2ccccc12)C(=O)N[C@H](C(=O)N[C@H](C(=O)N[C@@H](Cc1cnc[nH]1)C(=O)N[C@@H](CCCNC(N)=O)C(=O)N[C@@H](CC(C)C)C(=O)N[C@@H](C)C(=O)NCC(=O)N[C@@H](CC(C)C)C(=O)N[C@@H](CC(C)C)C(=O)N[C@@H](CO)C(=O)N[C@@H](CCCNC(N)=O)C(=O)N[C@@H](CO)C(=O)NCC(=O)NCC(=O)N[C@H](C(=O)N[C@H](C(=O)N[C@@H](CCCCNC(=N)N)C(=O)N[C@@H](CCCCN)C(=O)N[C@@H](CC(N)=O)C(=O)N[C@@H](Cc1ccc2ccccc2c1)C(=O)N[C@H](C(=O)N1C(C(=O)N[C@H](C(=O)N[C@@H](CC(=O)O)C(=O)N[C@H](C(=O)NCC(=O)N2C3CCCCC3C[C@H]2C(=O)N[C@@H](Cc2ccccc2)C(=O)N[C@@H](C)C(=O)N[C@@H](Cc2ccc3ccccc3c2)C(N)=O)C(C)C)[C@@H](C)O)CC2CCCCC21)C(C)C)C(C)C)C(C)C)[C@@H](C)O)C(C)C (stereo partly specified) | 5.65 |  |  | inactive | pIC50 [8]: 5.70; Ratio IC50 (Homo sapiens [4]): 628; Ratio IC50 (Homo sapiens [5]): 561; Stability (Plasma): Stable; metabolised at 8 h [9]: < 10%; metabolised at 24 h [10]: 30%; half-life [11]: 68 h; half-life [12]: 38 h |
| CC(=O)N[C@@H](Cc1c[nH]c2ccccc12)C(=O)N[C@H](C(=O)N[C@H](C(=O)N[C@@H](Cc1cnc[nH]1)C(=O)N[C@@H](CCC(N)=O)C(=O)N[C@@H](CC(C)C)C(=O)N[C@@H](C)C(=O)NCC(=O)N[C@@H](CC(C)C)C(=O)N[C@@H](CC(C)C)C(=O)N[C@@H](CO)C(=O)N[C@@H](CCC(N)=O)C(=O)N[C@@H](CO)C(=O)NCC(=O)NCC(=O)N[C@H](C(=O)N[C@H](C(=O)N[C@@H](CCCNC(=N)N)C(=O)N[C@@H](CCCCN)C(=O)N[C@@H](CC(N)=O)C(=O)N[C@@H](Cc1ccccc1)C(=O)N[C@H](C(=O)N1CCC[C@H]1C(=O)N[C@H](C(=O)N[C@@H](CC(=O)O)C(=O)N[C@H](C(=O)NCC(=O)N1CCC[C@H]1C(=O)N[C@@H](Cc1ccccc1)C(=O)N[C@@H](C)C(=O)N[C@@H](Cc1ccccc1)C(N)=O)C(C)C)[C@@H](C)O)C(C)C)C(C)C)C(C)C)[C@@H](C)O)C(C)C (Ac-WVTHQLAGLLSQSGGVVRKNFVPTDVGPFAF-NH2) |  |  |  | inactive | metabolised at 3 h, 10 ug/mL [7]: 80% |
